We go through 26 molecules from PubChem BioAssay AID623962 (The Scripps Research Institute Molecular Screening Center, 2012).

Values joined by “and” are separate entries in the source; they are usually repeats but may differ in a detail not shown here. Equal values may be shown once. Active and inactive are the calls of the source.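 Rule for the calls: active = mean inhibition at 10 µM of 50% or more; inactive = mean inhibition at 10 µM below 50%.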

The assay deals with Huh-7.5 HCV Rluc replicon, luciferase luminescence, 72 h. Put plainly: HCV RNA replication inhibitors in Huh-7.5 cells – cell-based, luminescence, Renilla luciferase replicon, orthogonal assay for HCV NS3 helicase inhibitor project, late-stage follow-up (AID 623962). The conditions noted are these: at 10 µM; hits give high values. An outline of the steps: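 Assay system: Huh-7.5 HCV Renilla luciferase replicon cells | Compound: One concentration, 10 µM in 0.5% DMSO | Times: 4-5 h attachment, 72 h compound exposure at 37 °C | Detection: Renilla luciferase luminescence from cell lysate after freeze/thaw lysis | Evaluation: % replication inhibition versus DMSO-treated cells | Controls: DMSO-only wells as reference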
Broadly, the inhibition is the drop in the measured response relative to a control, in per cent. Consider `Cc1ccc2nc(-c3ccc(N)cc3)sc2c1S(=O)(=O)O`, for which the inhibition is 0% (inactive).
The same measure for `Cc1cc2sc(-c3ccc(N)cc3)nc2cc1S(=O)(=O)O`: 0% (inactive); for `Cc1ccc2nc(-c3ccc(NC(=O)c4ccc(NS(=O)(=O)c5ccccc5)cc4)cc3)sc2c1S(=O)(=O)O`: -73% (inactive).
Consider `Cc1ccc2nc(-c3ccc4nc(-c5ccc(NC(=O)c6ccncc6)cc5)sc4c3)sc2c1S(=O)(=O)O`, for which the inhibition was 59%.
The same measure for `Cc1ccc2nc(-c3ccc4nc(-c5ccc(NC(=O)c6cccnc6)cc5)sc4c3)sc2c1S(=O)(=O)O`: 51%; for `Cc1ccc2nc(-c3ccc(NC(=O)c4ccc(C(F)(F)F)cc4)cc3)sc2c1S(=O)(=O)O`: 11% (inactive).
`Cc1ccc2nc(-c3ccc4nc(-c5ccc(NC(=O)Nc6ccccc6)cc5)sc4c3)sc2c1S(=O)(=O)O`: the inhibition is -18% (inactive).
The same measure for `CCN(CC)c1ccc(-c2nc3ccc(-c4nc5ccc(C)c(S(=O)(=O)O)c5s4)cc3s2)cc1`: 0% (inactive).
The same measure for `CCN(CC)c1ccc(-c2nc3ccc(C)c(S(=O)(=O)O)c3s2)cc1`: 0% (inactive); for `Cc1ccc2nc(-c3ccc4nc(-c5ccc(NC(=O)Nc6ccc(F)cc6)cc5)sc4c3)sc2c1S(=O)(=O)O`: 17% (inactive).
As to `Cc1ccc2nc(-c3ccc4nc(-c5ccc(NC(=O)c6ccc(Cl)cc6)cc5)sc4c3)sc2c1S(=O)(=O)O`, the inhibition is 42% (inactive).
Consider `Cc1ccc2nc(-c3ccc4nc(-c5ccc6nc(-c7ccc(N)cc7)sc6c5)sc4c3)sc2c1S(=O)(=O)O`, for which the inhibition is 59%.
In the case of `Cc1ccc2nc(-c3ccc4nc(-c5ccc(NC(=O)c6ccc7nc(-c8ccc(NC(=O)OCC9c%10ccccc%10-c%10ccccc%109)cc8)sc7c6)cc5)sc4c3)sc2c1S(=O)(=O)O`, the inhibition was 42% (inactive) and 44% (inactive).
Regarding `Cc1ccc(NC(=O)Nc2ccc(-c3nc4ccc(-c5nc6ccc(C)c(S(=O)(=O)O)c6s5)cc4s3)cc2)cc1`, the inhibition was 43% (inactive).
The same measure for `CN1CCN(Cc2cc(CN3CCN(C)CC3)c(O)c(=O)c(CN3CCN(C)CC3)c2)CC1`: 46% (inactive).
For `Cc1ccc(C(=O)Nc2ccc(-c3nc4ccc(-c5nc6ccc(C)c(S(=O)(=O)O)c6s5)cc4s3)cc2)cc1`, the inhibition was 52%.
The same measure for `Cc1cc2sc(-c3ccc4nc(-c5ccc(N)cc5)sc4c3)nc2cc1S(=O)(=O)O`: 28% (inactive).
With `Cc1ccc2nc(-c3ccc4nc(-c5ccc(NC(=O)c6cc(C(F)(F)F)cc(C(F)(F)F)c6)cc5)sc4c3)sc2c1S(=O)(=O)O`, the inhibition is 60%.
The same measure for `Cc1ccc2nc(-c3ccc4nc(-c5ccc6nc(-c7ccc(N)cc7)sc6c5)sc4c3)sc2c1S(=O)(=O)O` (tested in a mixture with another compound): 0% (inactive); for `Cc1ccc2nc(-c3ccc4nc(-c5ccc(NC(=O)c6ccc(Cl)c(Cl)c6)cc5)sc4c3)sc2c1S(=O)(=O)O`: 43% (inactive); for `O=C(Nc1ccc(-c2nc3ccccc3[nH]2)cc1)c1ccc2ncsc2c1`: -7% (inactive).
As to `Cc1ccc2nc(-c3ccc(NC(=O)c4ccc(NC(=O)c5ccc(NC(=O)OCC6c7ccccc7-c7ccccc76)cc5)cc4)cc3)sc2c1S(=O)(=O)O`, the inhibition was -14% (inactive).
For the molecule `Cc1ccc2nc(-c3ccc4nc(-c5ccc(NC(=O)Nc6ccc(C(F)(F)F)cc6)cc5)sc4c3)sc2c1S(=O)(=O)O`, the inhibition was 7% (inactive).
Consider `Cc1ccc2nc(-c3ccc4nc(NC(=O)c5ccc6ncoc6c5)sc4c3)sc2c1`, for which the inhibition was 90%.
`Cc1ccc2nc(-c3ccc4nc(-c5ccc(NC(=O)c6ccc(NC(=O)OCC7c8ccccc8-c8ccccc87)cc6)cc5)sc4c3)sc2c1S(=O)(=O)O`: the inhibition was 57%.
The same measure for `Cc1ccc2nc(-c3ccc(NC(=O)c4ccc(NC(=O)c5ccc(N)cc5)cc4)cc3)sc2c1S(=O)(=O)O`: -42% (inactive).
